An excerpt weighted towards active compounds, which were near 3.5% of everything screened.
RGS4 pot – potentiators or activators of RGS4; hit rate 0.92% among 310,000; AID 463111; B-score at 10 µM; HEK293 M3R/inducible RGS4, carbachol calcium flux Fluo4; hits give low values;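 active = B-score of the integrated calcium signal more than 4 SD below the library mean, with starting fluorescence not abnormally high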;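 note: negative B-score means reduced calcium response which marks RGS4 activation or potentiation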
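Also added: carbachol at ECmax as muscarinic agonist stimulus; Assay system: HEK293 cells with stable M3R and inducible RGS4; Timing: overnight RGS4 induction, 30 min dye load 37 °C, 20 min compound RT; Measured by: Fluo4-AM (2 µM) calcium-flux fluorescence, kinetic read.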
RGS4 inh – inhibitors of human RGS4 | P49798 | HEK293 M3R/RGS4 inducible, Fluo-4 calcium flux; hits give high values; triggered by carbachol at its EC20 | B-score at 10 µM | hit rate 0.45% among 310,000 | AID 463165;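 active = B-score, a plate-corrected calcium signal, over three deviations above library mean, with baseline fluorescence within five deviations of library mean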;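 note: RGS4 expression induced by doxycycline in cells with stable M3 receptor; B-score is computed from the integrated fluorescence ratio over baseline after carbachol; higher B-score means a larger calcium signal and so more RGS4 inhibition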
Target sequence (P49798 whole entry, looked up): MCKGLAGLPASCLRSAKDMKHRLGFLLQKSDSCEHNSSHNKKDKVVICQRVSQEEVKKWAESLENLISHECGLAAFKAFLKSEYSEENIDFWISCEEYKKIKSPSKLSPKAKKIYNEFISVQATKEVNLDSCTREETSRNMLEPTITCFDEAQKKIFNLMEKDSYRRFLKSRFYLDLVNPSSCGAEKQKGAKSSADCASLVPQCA
MrgX1 ag – human MrgX1 receptor agonism, primary screen; Q96LB2; MrgX1-HEK293 cells, Fluo-4 calcium fluorescence, agonist mode; hits give high values; hit rate 0.44% among 310,000; B-score at 10 µM;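 active = calcium response B-score plate-corrected fluorescence ratio at least 3 library SD, with starting fluorescence B-score inside 5 SD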
Target sequence (Q96LB2 whole entry, looked up): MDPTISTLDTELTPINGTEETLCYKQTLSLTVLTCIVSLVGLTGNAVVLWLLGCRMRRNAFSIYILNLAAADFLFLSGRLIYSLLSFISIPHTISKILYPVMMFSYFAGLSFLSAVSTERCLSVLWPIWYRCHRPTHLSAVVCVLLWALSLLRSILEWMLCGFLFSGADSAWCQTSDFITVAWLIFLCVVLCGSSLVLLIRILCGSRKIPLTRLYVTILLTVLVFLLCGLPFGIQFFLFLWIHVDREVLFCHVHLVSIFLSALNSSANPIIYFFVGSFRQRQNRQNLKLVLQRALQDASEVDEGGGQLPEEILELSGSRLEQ
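System: HEK293 cells stably expressing human MrgX1 receptor; Dosing: test compound in the initial addition of three; Schedule: overnight plating, then 30 min 37 °C plus 30 min room-temperature dye loading; Detection: kinetic calcium dye fluorescence, Fluo-4 NW; Controls: per-plate positive and negative controls for Z′ factor.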
MrgX1 antag – blocks BAM8-22 activation of human MrgX1 receptor; Q96LB2; MRGX1-HEK293 calcium flux, Fluo-4, BAM8-22 antagonism; hits give low values; B-score at 10 µM; hit rate 1.3% among 310,000;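 active = calcium-response B-score plate-corrected more than 3 library SD below zero, starting fluorescence within 5 deviations, no agonist response on first addition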;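 note: peak minus trough fluorescence over baseline after final BAM8-22 challenge near maximal dose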
MrgX1 PAM – allosterically activates human MrgX1 receptor signaling | Q96LB2 | MrgX1-HEK293, Fluo-4 calcium flux, FDSS; hits give high values | B-score at 10 µM | hit rate 0.63% among 310,000 | AID 588675;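 active = plate-corrected calcium response at least 3 library SD above typical, normal starting fluorescence, not activating the receptor alone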;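 note: compound read alongside a low EC10 to EC30 dose of BAM8-22 agonist; peak minus trough fluorescence over baseline measured at the second addition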
RGS4 block valid – RGS4 inhibitor validation; shares compounds with RGS4 inh; HEK293 M3R/RGS4, carbachol calcium Fluo-4 fluorescence; carbachol added at its EC20; 0 = buffer wells, 100 = carbachol control; calcium response, % at 10 µM; hit rate 65% among 1,700; AID 492999;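 active = duplicate-averaged calcium response above the buffer-only control mean plus 5 SD of those controls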;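 note: integrated fluorescence ratio F max minus min over baseline F0; higher response in RGS4-induced cells means RGS4 inhibition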
RGS4 uninduced – checks RGS4 inhibitor effects in non-induced HEK293 M3R cells; AID 493000; shares compounds with RGS4 inh; activity (percent), % at 10 µM; hit rate 20% among 1,900; carbachol calcium Fluo-4; submaximal (EC20) carbachol stimulus; buffer wells 0%, carbachol control wells 100%; call rule not given here;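 note: RGS4 induction absent so cells express M3R without RGS4; higher means more calcium signal and flags a non-specific hit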
RGS4 inh ctr2 – second RGS4 inhibitor counter-screen in uninduced cells lacking carbachol; shares compounds with RGS4 inh; HEK293 M3R/RGS4 non-induced, Fluo-4 calcium, no carbachol; normalised: buffer wells 0%, carbachol wells 100%; calcium response (agonist-mode artifact), % at 10 µM; hit rate 22% among 1,900;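 active = duplicate-averaged calcium rise in uninduced cells above buffer wells' mean plus 5 SD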
Large screens that a line does not name were inactive (follow-up assays come after a bar, where shown).

CSc1nc(N(CCO)CCO)c2sc3nc(-c4ccco4)c4c(c3c2n1)CCC4	none (no result: MrgX1 ag, MrgX1 antag, MrgX1 PAM) | RGS4 block valid inactive | RGS4 uninduced inactive | RGS4 inh ctr2 inactive
CC(NC(=O)CSC(=S)N1CCCC1)c1ccc(S(N)(=O)=O)cc1 (configuration not stated)	none
O=C(Nc1ccc(Cl)cc1)c1ccc2ncsc2c1	none
CCOC(=O)[C@@H]1[C@H]2COc3ccccc3[C@@H]2N2C(=O)N(c3ccc(F)cc3)C(=O)[C@]12C	none | RGS4 block valid inactive | RGS4 uninduced inactive | RGS4 inh ctr2 inactive
CC(C)N1C[C@@]23C=C[C@@H](O2)C(C(=O)OCc2ccccc2)[C@H]3C1=O (some centres not stated)	none
Cc1cc(Cl)ccc1OCC(=O)NNC(=O)c1ccco1	none | RGS4 uninduced inactive | RGS4 inh ctr2 inactive
CC(=O)Nc1ccc(NC(=O)CC2Nc3cccc4cccc(c34)NC2=O)cc1 (configuration not stated)	none | RGS4 block valid inactive | RGS4 uninduced inactive | RGS4 inh ctr2 inactive
CCN(CC)C(=O)Cn1c(=O)n(CC(=O)N2CCCCC2)c(=O)c2sccc21	RGS4 inh 17 | RGS4 block valid inactive | RGS4 uninduced inactive | RGS4 inh ctr2 inactive
O=C(CN(C(=O)CNS(=O)(=O)c1ccc(F)cc1)c1ccc(F)cc1)NCc1ccco1	none | RGS4 block valid inactive | RGS4 uninduced inactive | RGS4 inh ctr2 inactive
CC(=O)Nc1cc(Cl)c(N=Cc2ccc(O)cc2O)cc1Cl	RGS4 inh 8.1 | RGS4 block valid 16% | RGS4 uninduced 29% | RGS4 inh ctr2 inactive
O=C(c1cc(COc2ccc(F)cc2Cl)on1)N1CC[C@@H]2CCCC[C@H]2C1	none
CC(=O)N(C)Cc1ccc(C(=O)CCl)cc1	RGS4 inh 11.4 | RGS4 block valid 22.5% | RGS4 uninduced inactive | RGS4 inh ctr2 21.0%
Cc1ccc(-c2csc(NC(=O)c3ccco3)n2)cc1C	RGS4 inh 25 | RGS4 block valid 56% | RGS4 uninduced 34% | RGS4 inh ctr2 inactive
COc1ccc(OC)c(C(C[N+](=O)[O-])c2c(C)cc3ccccn23)c1 (configuration not stated)	none | RGS4 block valid inactive | RGS4 uninduced inactive | RGS4 inh ctr2 inactive
COc1ccc(-c2csc(NC(=O)c3ccco3)n2)cc1	none | RGS4 block valid inactive | RGS4 uninduced inactive | RGS4 inh ctr2 inactive
Cc1ccc(C(=O)c2ccc([N+](=O)[O-])cc2)cc1	none
CCOC(=O)[C@@H]1[C@H]2COc3ccc(Br)cc3[C@H]2N2C(=O)N(c3ccc(F)cc3)C(=O)[C@]12C	none
CCCN1CCN(CCCNC(=O)CN2C(=O)C(CC)Oc3ccccc32)CC1 (configuration not stated)	none
NNc1ccc(Cc2ccc(Cl)cc2Cl)nn1	none
Cc1cccc(NC2=NCC(=O)N2Cc2ccccc2)c1	none | RGS4 uninduced 32.0% | RGS4 inh ctr2 inactive
N=C1/C(=C/c2cccn2Cc2ccc(F)cc2)C(=O)N=C2SC=CN12	none | RGS4 uninduced inactive | RGS4 inh ctr2 21%
Cn1c(-c2c(N)n(-c3ccccc3)c3nc4ccccc4nc23)nc2ccccc21	none
Cc1ccc(C)c(S(=O)(=O)N2CC(=O)N(CCc3ccccc3)C(=O)C2)c1	none
C=CCNC(=O)CC1Nc2c3ccccc3nc(=S)n2C1=O (configuration not stated)	none
CC1CCN(c2c(NCC3CCC(C(=O)NCCc4ccccc4)CC3)c(=O)c2=O)CC1 (configuration not stated)	none | RGS4 uninduced inactive | RGS4 inh ctr2 inactive
c1ccc(-c2nc(NCc3cccnc3)c3ccccc3n2)cc1	none | RGS4 block valid inactive | RGS4 uninduced inactive | RGS4 inh ctr2 inactive
O=C(O)CN1C(=O)/C(=C\C(Br)=C\c2ccccc2)SC1=S	RGS4 inh 12 | RGS4 block valid 54% | RGS4 uninduced inactive | RGS4 inh ctr2 inactive
CC(=O)Oc1ccc([C@@H]2COc3c(ccc4c3C=CC(C)(C)O4)C2)c(OC(C)=O)c1	RGS4 inh 6.1 | RGS4 block valid 17% | RGS4 uninduced inactive | RGS4 inh ctr2 inactive
Cc1cc(N=Cc2cc(Br)ccc2O)no1	RGS4 inh 7.2 | RGS4 block valid 7.5% | RGS4 uninduced inactive | RGS4 inh ctr2 inactive
CCOC(=O)[C@@H]1[C@H]2COc3ccccc3[C@@H]2N2C(=O)N(c3ccccc3)C(=O)[C@@]12C	none | RGS4 block valid inactive | RGS4 uninduced inactive | RGS4 inh ctr2 inactive
Cc1ccc(SCc2[nH]nc3c2C2(C(=O)Nc4ccc(F)cc42)C(C#N)=C(N)O3)cc1 (configuration not stated)	none | RGS4 uninduced inactive | RGS4 inh ctr2 inactive
Cc1cc(C)nc(NS(=O)(=O)c2ccc(N=Cc3c(C)[nH]n(-c4ccccc4)c3=O)cc2)n1	none
CCOc1cccc(C2C(C(=O)c3ccc(C)o3)=C(O)C(=O)N2Cc2ccccc2)c1 (configuration not stated)	RGS4 inh 4.71 (no result: MrgX1 ag, MrgX1 antag, MrgX1 PAM) | RGS4 block valid 16.5% | RGS4 uninduced inactive | RGS4 inh ctr2 inactive
Cc1cccc(NC(=S)NNC(=O)c2csc3c2CCCC3)c1	RGS4 inh 6.23 | RGS4 block valid 20.5% | RGS4 uninduced 54.5% | RGS4 inh ctr2 inactive
Cc1cc(C)n2nc(C(=O)N/N=C/c3cn(C)nc3C)nc2n1	none
NC(=O)c1cc(S(=O)(=O)NCc2cccc(Br)c2)cs1	none
CC(C)(C)OC1NS(=O)(=O)OCC1NCOC(Cl)(Cl)Cl (configuration not stated)	RGS4 inh 19 | RGS4 block valid 26% | RGS4 uninduced 40% | RGS4 inh ctr2 22%
CN1CCc2c(sc(NC(=O)C3CCCCC3)c2C(N)=O)C1	none
Cc1cc(C)c(NC(=O)CSc2nnnn2-c2cccnc2)c(C)c1	none
COc1ccc(OC)c(S(=O)(=O)N2CCC(C(=O)N3CCOCC3)CC2)c1	none | RGS4 block valid inactive | RGS4 uninduced inactive | RGS4 inh ctr2 inactive
O=C(NC1CCCc2ccccc21)c1cccc(S(=O)(=O)N2CCOCC2)c1 (configuration not stated)	none
C[C@]12C(=O)N(c3ccccc3)C(=O)N1[C@@H]1c3ccccc3OC[C@@H]1[C@H]2c1ccccc1	none | RGS4 block valid inactive | RGS4 uninduced inactive | RGS4 inh ctr2 inactive
COc1ccc(C(CNc2ncnc3sc(C)c(C)c23)N(C)C)cc1 (configuration not stated)	none

High-throughput results: PubChem, Johns Hopkins Ion Channel Center
